Measurements reported in ChEMBL document CHEMBL1142517, “Discovery of an orally bioavailable small molecule inhibitor of prosurvival B-cell lymphoma 2 proteins” (J Med Chem, 2008).

Target: Apoptosis regulator Bcl-2 (Homo sapiens, UniProt P10415)
Assay: Displacement of fluorescein labeled Bax peptide from Bcl2 by fluorescence polarization assay
Conditions: not given

Chain of Apoptosis regulator Bcl-2 (P10415 whole entry): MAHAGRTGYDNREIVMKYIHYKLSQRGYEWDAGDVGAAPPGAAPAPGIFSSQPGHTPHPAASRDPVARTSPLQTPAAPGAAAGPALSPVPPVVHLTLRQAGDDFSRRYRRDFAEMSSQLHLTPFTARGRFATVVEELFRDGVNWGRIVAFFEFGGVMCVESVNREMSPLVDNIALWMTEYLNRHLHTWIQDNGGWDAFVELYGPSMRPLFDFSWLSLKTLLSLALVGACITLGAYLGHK

Ki [nM]	SMILES
< 1	CN(C)CC[C@H](CSc1ccccc1)Nc1ccc(S(=O)(=O)NC(=O)c2ccc(N3CCN(Cc4ccccc4-c4ccc(Cl)cc4)CC3)cc2)cc1C(=O)C(F)(F)F

Test system: not listed separately
Assay: Cytotoxicity against IL3-dependent mouse FL5.12 cells overexpressing human Bcl-XL assessed as cell viability after 24 hrs by MTS assay in absence of serum
Assay type: functional, cell-based
Conditions: FL5.12, 24 h
Summary of the method: (§1)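 Mouse FL5.12 cells transfected with Bcl-XL or Bcl-2, deprived of IL-3 (no FBS or WEHI-3B conditioned medium) for 2 days. Then moved to serum-free gelatin medium (3.4 mg/mL bovine gelatin) with serially diluted compound for 24 h. Viability by MTS or CellTiter-Glo. Determinations in duplicate.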

SMILES	EC50 [nM]
CN(C)CC[C@H](CSc1ccccc1)Nc1ccc(S(=O)(=O)NC(=O)c2ccc(N3CCN(Cc4ccccc4-c4ccc(Cl)cc4)CC3)cc2)cc1C(=O)C(F)(F)F	329
CN(C)CC[C@H](CSc1ccccc1)Nc1ccc(S(=O)(=O)NC(=O)c2ccc(N3CCN(Cc4ccccc4-c4ccc(Cl)cc4)CC3)cc2)cc1[N+](=O)[O-] [ABT 737]	30
CC1(C)CCC(c2ccc(Cl)cc2)=C(CN2CCN(c3ccc(C(=O)NS(=O)(=O)c4ccc(N[C@H](CCN5CCOCC5)CSc5ccccc5)c(S(=O)(=O)C(F)(F)F)c4)cc3)CC2)C1 [NAVITOCLAX]	4.2

Test system: not listed separately
Assay: Cytotoxicity against IL3-dependent mouse FL5.12 cells overexpressing human Bcl2 assessed as cell viability after 24 hrs by MTS assay in absence of serum
Assay type: functional, cell-based
Conditions: FL5.12, 24 h
Summary of the method: as §1

SMILES	EC50 [nM]
CN(C)CC[C@H](CSc1ccccc1)Nc1ccc(S(=O)(=O)NC(=O)c2ccc(N3CCN(Cc4ccccc4-c4ccc(Cl)cc4)CC3)cc2)cc1C(=O)C(F)(F)F	55
CN(C)CC[C@H](CSc1ccccc1)Nc1ccc(S(=O)(=O)NC(=O)c2ccc(N3CCN(Cc4ccccc4-c4ccc(Cl)cc4)CC3)cc2)cc1[N+](=O)[O-] [ABT 737]	7.7
CC1(C)CCC(c2ccc(Cl)cc2)=C(CN2CCN(c3ccc(C(=O)NS(=O)(=O)c4ccc(N[C@H](CCN5CCOCC5)CSc5ccccc5)c(S(=O)(=O)C(F)(F)F)c4)cc3)CC2)C1 [NAVITOCLAX]	5.9

Test system: not listed separately
Assay: Oral bioavailability in CD1 mouse
Assay type: ADME, organism-based
Conditions: in vivo

bioavailability [%]	SMILES
20	CC1(C)CCC(c2ccc(Cl)cc2)=C(CN2CCN(c3ccc(C(=O)NS(=O)(=O)c4ccc(N[C@H](CCN5CCOCC5)CSc5ccccc5)c(S(=O)(=O)C(F)(F)F)c4)cc3)CC2)C1 [NAVITOCLAX]

Test system: not listed separately
Assay: Oral elimination half life in CD1 mouse
Assay type: ADME, organism-based
Conditions: in vivo, read-out: beta t1/2 (converted)

half-life [h]	SMILES
4	CC1(C)CCC(c2ccc(Cl)cc2)=C(CN2CCN(c3ccc(C(=O)NS(=O)(=O)c4ccc(N[C@H](CCN5CCOCC5)CSc5ccccc5)c(S(=O)(=O)C(F)(F)F)c4)cc3)CC2)C1 [NAVITOCLAX]

Test system: not listed separately
Assay: Oral elimination half life in Beagle dog
Assay type: ADME, organism-based, Canis lupus familiaris
Conditions: in vivo, read-out: beta t1/2 (converted)

half-life [h]	SMILES
4	CC1(C)CCC(c2ccc(Cl)cc2)=C(CN2CCN(c3ccc(C(=O)NS(=O)(=O)c4ccc(N[C@H](CCN5CCOCC5)CSc5ccccc5)c(S(=O)(=O)C(F)(F)F)c4)cc3)CC2)C1 [NAVITOCLAX]

Test system: not listed separately
Assay: AUC in Sprague-Dawley rat at 5 mg/kg, po
Assay type: ADME, organism-based
Set-up: dose 5 mg/kg, route oral
Conditions: plasma
Summary of the method: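 Sprague-Dawley rats, single 5 mg/kg oral dose by gavage in 10% DMSO in PEG-400, n = 3. Heparinized blood taken before dosing and at set times. Plasma proteins precipitated with acetonitrile, then LC-MS/MS against spiked plasma standards with an internal standard. AUC by linear trapezoidal rule.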

AUC [µM·h]	SMILES
1.25	CN(C)CC[C@H](CSc1ccccc1)Nc1ccc(S(=O)(=O)NC(=O)c2ccc(N3CCN(Cc4ccccc4-c4ccc(Cl)cc4)CC3)cc2)cc1C(=O)C(F)(F)F
0.28	CN(C)CC[C@H](CSc1ccccc1)Nc1ccc(S(=O)(=O)NC(=O)c2ccc(N3CCN(Cc4ccccc4-c4ccc(Cl)cc4)CC3)cc2)cc1[N+](=O)[O-] [ABT 737]
6.26	CC1(C)CCC(c2ccc(Cl)cc2)=C(CN2CCN(c3ccc(C(=O)NS(=O)(=O)c4ccc(N[C@H](CCN5CCOCC5)CSc5ccccc5)c(S(=O)(=O)C(F)(F)F)c4)cc3)CC2)C1 [NAVITOCLAX]

Test system: not listed separately
Assay: Ratio of AUC for Sprague-Dawley rat at 5 mg/kg, po to EC50 for human NCI-H146 cells in presence of 10% human serum
Assay type: functional
Conditions: not given
Summary of the method: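 The cells were treated for 48 h in medium with 10% human serum, and viability was read by CellTiter-Glo luminescence.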

SMILES	Ratio
CN(C)CC[C@H](CSc1ccccc1)Nc1ccc(S(=O)(=O)NC(=O)c2ccc(N3CCN(Cc4ccccc4-c4ccc(Cl)cc4)CC3)cc2)cc1C(=O)C(F)(F)F	0.62

Test system: not listed separately
Assay: Oral bioavailability in Sprague-Dawley rat
Assay type: ADME, organism-based
Conditions: in vivo

bioavailability [%]	SMILES
20	CC1(C)CCC(c2ccc(Cl)cc2)=C(CN2CCN(c3ccc(C(=O)NS(=O)(=O)c4ccc(N[C@H](CCN5CCOCC5)CSc5ccccc5)c(S(=O)(=O)C(F)(F)F)c4)cc3)CC2)C1 [NAVITOCLAX]

Test system: not listed separately
Assay: AUC in Beagle dog at 2.5 mg/kg, iv or po
Assay type: ADME, organism-based, Canis lupus familiaris
Set-up: dose 2.5 mg/kg, route oral
Conditions: plasma
Summary of the method: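 Beagle dogs, single 2.5 mg/kg dose in 10% DMSO in PEG-400, n = 3 per route. Intravenous dose given as a slow cephalic-vein bolus; oral dose by gavage followed by 10 mL water. Plasma by LC-MS/MS. AUC by linear trapezoidal rule.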

AUC [µM·h]	SMILES
27.8	CC1(C)CCC(c2ccc(Cl)cc2)=C(CN2CCN(c3ccc(C(=O)NS(=O)(=O)c4ccc(N[C@H](CCN5CCOCC5)CSc5ccccc5)c(S(=O)(=O)C(F)(F)F)c4)cc3)CC2)C1 [NAVITOCLAX]

Test system: not listed separately
Assay: AUC in cynomolgus monkey at 2.5 mg/kg, po
Assay type: ADME, organism-based, Macaca fascicularis
Set-up: dose 2.5 mg/kg, route oral
Conditions: plasma
Summary of the method: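 Cynomolgus monkeys, single 2.5 mg/kg oral dose in 10% DMSO in PEG-400 by gastric intubation followed by 5 mL water, n = 3. Serial heparinized plasma assayed by LC-MS/MS. AUC by linear trapezoidal rule.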

AUC [µM·h]	SMILES
6.61	CC1(C)CCC(c2ccc(Cl)cc2)=C(CN2CCN(c3ccc(C(=O)NS(=O)(=O)c4ccc(N[C@H](CCN5CCOCC5)CSc5ccccc5)c(S(=O)(=O)C(F)(F)F)c4)cc3)CC2)C1 [NAVITOCLAX]

Test system: not listed separately
Assay: Oral elimination half life in Sprague-Dawley rat
Assay type: ADME, organism-based
Conditions: in vivo, read-out: beta t1/2 (converted)

half-life [h]	SMILES
4	CC1(C)CCC(c2ccc(Cl)cc2)=C(CN2CCN(c3ccc(C(=O)NS(=O)(=O)c4ccc(N[C@H](CCN5CCOCC5)CSc5ccccc5)c(S(=O)(=O)C(F)(F)F)c4)cc3)CC2)C1 [NAVITOCLAX]

Test system: NCI-H1963 (Homo sapiens)
Assay: Antitumor activity against human NCI-H1963 cells xenografted C.B-17 SCID-bg mouse assessed as inhibition of tumor growth at 100 mg/kg, po daily once for 21 days
Conditions: 504 h, read-out: TGI

SMILES	inhibition in vivo at 100 mg/kg [%]
CC1(C)CCC(c2ccc(Cl)cc2)=C(CN2CCN(c3ccc(C(=O)NS(=O)(=O)c4ccc(N[C@H](CCN5CCOCC5)CSc5ccccc5)c(S(=O)(=O)C(F)(F)F)c4)cc3)CC2)C1 [NAVITOCLAX]	100

Test system: not listed separately
Assay: AUC in CD1 mouse at 50 mg/kg, po
Assay type: ADME, organism-based
Set-up: dose 50 mg/kg, route oral
Conditions: plasma
Summary of the method: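 CD-1 mice, single 50 mg/kg oral gavage in 2% DMSO/5% Tween-80/20% propylene glycol/73% D5W, n = 27. Groups of three euthanized by CO2 at set times and blood taken by cardiac puncture. Plasma by LC-MS/MS. AUC by linear trapezoidal rule.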

AUC [µM·h]	SMILES
56.7	CC1(C)CCC(c2ccc(Cl)cc2)=C(CN2CCN(c3ccc(C(=O)NS(=O)(=O)c4ccc(N[C@H](CCN5CCOCC5)CSc5ccccc5)c(S(=O)(=O)C(F)(F)F)c4)cc3)CC2)C1 [NAVITOCLAX]

Test system: not listed separately
Assay: Oral bioavailability in cynomolgus monkey
Assay type: ADME, organism-based, Macaca fascicularis
Conditions: in vivo

bioavailability [%]	SMILES
20	CC1(C)CCC(c2ccc(Cl)cc2)=C(CN2CCN(c3ccc(C(=O)NS(=O)(=O)c4ccc(N[C@H](CCN5CCOCC5)CSc5ccccc5)c(S(=O)(=O)C(F)(F)F)c4)cc3)CC2)C1 [NAVITOCLAX]

Test system: not listed separately
Assay: Cytotoxicity against human NCI-H146 cells assessed as cell viability after 48 hrs in presence of 10% human serum
Assay type: functional, cell-based
Conditions: NCI-H146, 48 h
Summary of the method: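 NCI-H146 SCLC cells maintained in RPMI 1640 with 10% FBS at 37 °C, 5% CO2. Treated for 48 h in medium with 10% human serum. Viability by CellTiter-Glo luminescence. Values from duplicate runs.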

SMILES	EC50 [nM]
CN(C)CC[C@H](CSc1ccccc1)Nc1ccc(S(=O)(=O)NC(=O)c2ccc(N3CCN(Cc4ccccc4-c4ccc(Cl)cc4)CC3)cc2)cc1C(=O)C(F)(F)F	2010
CN(C)CC[C@H](CSc1ccccc1)Nc1ccc(S(=O)(=O)NC(=O)c2ccc(N3CCN(Cc4ccccc4-c4ccc(Cl)cc4)CC3)cc2)cc1[N+](=O)[O-] [ABT 737]	87
CC1(C)CCC(c2ccc(Cl)cc2)=C(CN2CCN(c3ccc(C(=O)NS(=O)(=O)c4ccc(N[C@H](CCN5CCOCC5)CSc5ccccc5)c(S(=O)(=O)C(F)(F)F)c4)cc3)CC2)C1 [NAVITOCLAX]	86.7

Test system: not listed separately
Assay: Oral bioavailability in Beagle dog
Assay type: ADME, organism-based, Canis lupus familiaris
Conditions: in vivo

bioavailability [%]	SMILES
20	CC1(C)CCC(c2ccc(Cl)cc2)=C(CN2CCN(c3ccc(C(=O)NS(=O)(=O)c4ccc(N[C@H](CCN5CCOCC5)CSc5ccccc5)c(S(=O)(=O)C(F)(F)F)c4)cc3)CC2)C1 [NAVITOCLAX]

Test system: not listed separately
Assay: Oral bioavailability in Sprague-Dawley rat at 5 mg/kg
Assay type: ADME, organism-based
Conditions: in vivo

bioavailability [%]	SMILES
6	CN(C)CC[C@H](CSc1ccccc1)Nc1ccc(S(=O)(=O)NC(=O)c2ccc(N3CCN(Cc4ccccc4-c4ccc(Cl)cc4)CC3)cc2)cc1[N+](=O)[O-] [ABT 737]
20	CC1(C)CCC(c2ccc(Cl)cc2)=C(CN2CCN(c3ccc(C(=O)NS(=O)(=O)c4ccc(N[C@H](CCN5CCOCC5)CSc5ccccc5)c(S(=O)(=O)C(F)(F)F)c4)cc3)CC2)C1 [NAVITOCLAX]

Test system: not listed separately
Assay: Oral elimination half life in cynomolgus monkey
Assay type: ADME, organism-based, Macaca fascicularis
Conditions: in vivo, read-out: beta t1/2 (converted)

half-life [h]	SMILES
4	CC1(C)CCC(c2ccc(Cl)cc2)=C(CN2CCN(c3ccc(C(=O)NS(=O)(=O)c4ccc(N[C@H](CCN5CCOCC5)CSc5ccccc5)c(S(=O)(=O)C(F)(F)F)c4)cc3)CC2)C1 [NAVITOCLAX]
